These results are taken from ChEMBL document CHEMBL2375209, “Fungal ABC transporter-associated activity of isoflavonoids from the root extract of Dalea formosa” (2013).

Converted amounts (≈) assume the structure as drawn. The source made the active and inactive calls. No cut-off for these calls is given here.

In general, MIC refers to the lowest concentration that inhibits growth of the organism.

Format in all cases: functional
The subject of one experiment is Candida albicans. Nature of the experiment: Antifungal activity against wild type Candida albicans CCM 8320 after 46 to 50 hrs by broth microdilution assay. The procedure, abridged:
(§1)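 CLSI M27-A broth microdilution in MOPS-buffered (pH 7) RPMI 1640. Samples added from DMSO stocks (solvent ≤1.2%, matched in controls), serially diluted before inoculation. Growth read as OD550 plus visual inspection at 24 and 48 h. MIC = lowest concentration inhibiting growth ≥80% vs drug-free control; three independent measurements.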
(Broth dilution looks for growth in wells or tubes with falling amounts of substance.)

In a further experiment the test system is Nakaseomyces glabratus. Nature of the experiment: Antifungal activity against wild type Candida glabrata CCM 8270 after 46 to 50 hrs by broth microdilution assay. The procedure, abridged:
as §1

Experiment [1] has as its system Saccharomyces cerevisiae. Nature of the experiment: Antifungal activity against PDR5/SNQ2/YOR1 deficient Saccharomyces cerevisiae expressing PDR1 to 3 allele and heterologously overproduced Cdr1p gene after 24 to 48 hrs by microdilution. The procedure, abridged:
(§2)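 96-well microdilution; samples added from DMSO stocks (solvent ≤1.2%, matched in controls), serially diluted before inoculation; trifluoperazine, ketoconazole and fluconazole as positive controls. Growth read as OD550 plus visual inspection at 24 and 48 h. MIC = lowest concentration giving ≥80% growth inhibition vs drug-free control; values observed in three independent measurements.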

For experiment [2], the system named is Saccharomyces cerevisiae. Nature of the experiment: Antifungal activity against PDR5/SNQ2/YOR1 deficient Saccharomyces cerevisiae expressing PDR1 to 3 allele after 24 to 48 hrs by microdilution assay. The method, boiled down: as §2
Experiment [3] has as its system Saccharomyces cerevisiae. Nature of the experiment: Antifungal activity against PDR5/SNQ2/YOR1 deficient Saccharomyces cerevisiae after 24 to 48 hrs by microdilution assay. The method, boiled down: as §2
Experiment [4] deals with Saccharomyces cerevisiae. Nature of the experiment: Antifungal activity against PDR1/PDR3 deficient Saccharomyces cerevisiae after 24 to 48 hrs by microdilution assay. The procedure, abridged: as §2
Experiment [5] has as its system Saccharomyces cerevisiae. Nature of the experiment: Antifungal activity against wild type Saccharomyces cerevisiae after 24 to 48 hrs by microdilution assay. The method, boiled down: as §2

On to `COc1ccc([C@H]2COc3c(ccc(O)c3O)C2)c2c1C=CC(C)(C)O2`, for which the MIC against Candida albicans was determined as 61 µg/mL (≈ 172 µM); in the experiment on Nakaseomyces glabratus, 30.5 µg/mL (≈ 86.1 µM); against Saccharomyces cerevisiae [1], 244 µg/mL (≈ 688 µM); against Saccharomyces cerevisiae [2], 30.5 µg/mL (≈ 86.1 µM); in the experiment on Saccharomyces cerevisiae [3], 30.5 µg/mL (≈ 86.1 µM); against Saccharomyces cerevisiae [4], 15.2 µg/mL (≈ 42.9 µM). This compound also registered an MIC against Saccharomyces cerevisiae [5] of 30.5 µg/mL (≈ 86.1 µM).

As to `C=CC(C)(C)c1cc([C@]2(O)COc3cc(O)c(CC=C(C)C)c(O)c3C2=O)c(O)cc1O`, the MIC result in the experiment on Candida albicans was “inactive”. In addition, the MIC in the experiment with Nakaseomyces glabratus amounted to 122 µg/mL (≈ 277 µM); in the experiment on Saccharomyces cerevisiae [1] it was 244 µg/mL (≈ 554 µM); against Saccharomyces cerevisiae [2], 3.8 µg/mL (≈ 8.63 µM); with Saccharomyces cerevisiae [3], 3.8 µg/mL (≈ 8.63 µM); against Saccharomyces cerevisiae [4], 15.2 µg/mL (≈ 34.5 µM); with Saccharomyces cerevisiae [5], 61 µg/mL (≈ 138 µM).

In the case of `COc1ccc(C[C@H]2OC(=O)C=C2c2ccc(O)cc2O)cc1`, the MIC result in the experiment with Candida albicans was “inactive”. This compound showed an MIC with Nakaseomyces glabratus of 244 µg/mL (≈ 781 µM).

As to `COc1ccc([C@H]2COc3c(ccc(O)c3O)C2)c(O)c1CC=C(C)C`, the MIC in the experiment on Saccharomyces cerevisiae [1] was found to be 30.5 µg/mL (≈ 85.6 µM); against Saccharomyces cerevisiae [2] it was 3.8 µg/mL (≈ 10.7 µM); in the experiment on Saccharomyces cerevisiae [3] it was 3.8 µg/mL (≈ 10.7 µM); against Saccharomyces cerevisiae [4] it was 3.8 µg/mL (≈ 10.7 µM); in the experiment on Saccharomyces cerevisiae [5], 15.2 µg/mL (≈ 42.6 µM).

For the compound `COc1ccc(C2COc3cc(O)cc(O)c3C2=O)c2c1C=CC(C)(C)O2` (racemic), the MIC in the experiment on Candida albicans stood at 15 µg/mL (≈ 40.7 µM); in the experiment on Nakaseomyces glabratus, 7.6 µg/mL (≈ 20.6 µM); in the experiment on Saccharomyces cerevisiae [1], 244 µg/mL (≈ 662 µM); against Saccharomyces cerevisiae [2], 1.9 µg/mL (≈ 5.16 µM); against Saccharomyces cerevisiae [3] it was 1.9 µg/mL (≈ 5.16 µM); against Saccharomyces cerevisiae [4], 1.9 µg/mL (≈ 5.16 µM). In addition, in the experiment on Saccharomyces cerevisiae [5], the MIC was determined as 7.6 µg/mL (≈ 20.6 µM).

In the case of `C=CC(C)(C)c1cc([C@@H]2COc3c(ccc(O)c3O)C2)c(OC)cc1OC`, the MIC in the experiment on Saccharomyces cerevisiae [1] was 61 µg/mL (≈ 165 µM); in the experiment on Saccharomyces cerevisiae [2] it was 3.8 µg/mL (≈ 10.3 µM); against Saccharomyces cerevisiae [3], 3.8 µg/mL (≈ 10.3 µM); in the experiment with Saccharomyces cerevisiae [4], 3.8 µg/mL (≈ 10.3 µM); with Saccharomyces cerevisiae [5] it was 15.2 µg/mL (≈ 41 µM).

On to `COc1ccc2c(c1CC=C(C)C)O[C@@H]1c3ccc(O)cc3OC[C@H]21` [ENT-SANDWICENSIN], for which the MIC result in the experiment with Candida albicans was “inactive”. Further, the MIC is 30.5 µg/mL (≈ 90.1 µM) in the experiment with Nakaseomyces glabratus; above 244 µg/mL in the experiment on Saccharomyces cerevisiae [1]; 1.9 µg/mL (≈ 5.61 µM) in the experiment with Saccharomyces cerevisiae [2]; 1.9 µg/mL (≈ 5.61 µM) in the experiment on Saccharomyces cerevisiae [3]; 3.8 µg/mL (≈ 11.2 µM) in the experiment on Saccharomyces cerevisiae [4]; 30.5 µg/mL (≈ 90.1 µM) against Saccharomyces cerevisiae [5].

For the compound `C=CC(C)(C)c1cc(C2COc3cc(O)c(CC=C(C)C)c(O)c3C2=O)c(O)cc1O` (racemic), the MIC with Saccharomyces cerevisiae [1] is above 244 µg/mL; with Saccharomyces cerevisiae [2] it was 0.95 µg/mL (≈ 2.24 µM); against Saccharomyces cerevisiae [3] it was 0.95 µg/mL (≈ 2.24 µM); with Saccharomyces cerevisiae [4], 0.95 µg/mL (≈ 2.24 µM); in the experiment with Saccharomyces cerevisiae [5] it was 15.2 µg/mL (≈ 35.8 µM).
